Reference: the RNAGym collection of RNA variant scans (doi:10.1002/anie.201605470)

B1: Osa-1-4 twister ribozyme (parent)
chain: CCGCCUAACACUGCCAAUGCCGGUCCCAAGCCCGGAUAAAAGUGGAGGGGGCGG

Variants of: B1
Assay: self-cleavage, relative activity (ratio to wild type); higher = more cleavage; co-transcriptional
Summary of the method: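 A DNA template for a 54-nucleotide Oryza sativa twister ribozyme was synthesised with 97 % wild-type base and 1 % of each other base at the 48 positions downstream of the cleavage site. It was transcribed in vitro for 2 h at 37 °C, allowing co-transcriptional self-cleavage, then reverse-transcribed with a template-switching oligonucleotide, PCR-amplified and deep-sequenced. Cleavage status was scored from reads with or without upstream sequence. Relative activity is fraction cleaved normalised to wild type.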

Row | Variant | self-cleavage
1 | G51A U12A | 0.22
2 | G51A U12C | 0.22
3 | G51A U12G | 0.07
4 | G51A U43G | 0.1
5 | G51A U43A | 0.25
6 | G51A U43C | 0.2
7 | C52A G48A | 0.14
8 | C52A G48C | 0.1
9 | C52A G48U | 0.07
10 | C52A U43A | 0.85
11 | C52A U43C | 0.5
12 | C52A U43G | 0.37
13 | C52A G51U | 0.48
14 | C52A G51C | 0.43
15 | C52A G51A | 0.9
16 | G51U U37C | 0.51
17 | G51U U37A | 0.15
18 | G51U U37G | 0.4
19 | C52U U24C | 0.56
20 | C52U U24A | 0.33
21 | C52U U24G | 0.03

Row | Variant | self-cleavage
22 | C52G U43A | 0.9
23 | C52G U43G | 0.65
24 | C52G U43C | 0.55
25 | G51U G53C | 0.05
26 | G51U G53A | 0.19
27 | G51U G53U | 0.12
28 | C52G G19A | 0.55
29 | C52G G19C | 0.14
30 | C52G G19U | 0.27
31 | C52G G13U | 0.06
32 | C52G G13A | 0.12
33 | C52G G13C | 0.07
34 | G50U G53U | 0.37
35 | G50U G53A | 0.61
36 | G50U G53C | 0.09
37 | C52A G35C | 0.22
38 | C52A G35U | 0.81
39 | C52A G35A | 0.8
40 | G50U G54U | 0.52
41 | G50U G54C | 0.15
42 | G50U G54A | 0.79

Row | Variant | self-cleavage
43 | G53A U12A | 0.28
44 | G53A U12C | 0.37
45 | G53A U12G | 0.18
46 | G51C U12A | 0.05
47 | G51C U12C | 0.04
48 | G51C U12G | 0.05
49 | C52U G13C | 0.01
50 | C52U G13U | 0.05
51 | C52U G13A | 0.14
52 | C52G U24C | 0.22
53 | C52G U24G | 0.06
54 | C52G U24A | 0.23
55 | C52U G30U | 0.04
56 | C52U G30C | 0.04
57 | C52U G30A | 0.04
58 | C52A G45U | 0.1
59 | C52A G45A | 0.26
60 | C52A G45C | 0.07
61 | G50U G51U | 0.57
62 | G50U G51C | 0.11
63 | G50U G51A | 0.66

Row | Variant | self-cleavage
64 | C52G G22U | 0.35
65 | C52G G22C | 0.09
66 | C52G G22A | 0.75
67 | G50C U12C | 0.34
68 | G50C U12G | 0.17
69 | G50C U12A | 0.35
70 | C52G G23C | 0.09
71 | C52G G23U | 0.14
72 | C52G G23A | 0.28
73 | C52A G50U | 0.25
74 | C52A G50A | 0.69
75 | C52A G50C | 0.14
76 | C52U U12G | 0.78
77 | C52U U12C | 0.65
78 | C52U U12A | 0.99
79 | C52G G42C | 0.22
80 | C52G G42A | 0.75
81 | C52G G42U | 0.14
82 | G50U | 1.02
83 | G51U U12G | 0.05
